From publication PMC5854750 (European Journal of Drug Metabolism and Pharmacokinetics, 2017)

Tests used:
[1] = cited from earlier work
[2] = Bioavailability/food effect; assay type: in vivo; settings: male, human, plasma, oral, 25 mg, Median t max
Procedure, shortened: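 Healthy men (18–45 y, BMI 18.5–29.9 kg/m2) in a randomised crossover received single oral 25 mg doses as tablet fasted, tablet after a high-fat, high-calorie meal, or 5-mg/mL solution fasted. Washout was at least 14 days, and PK sampling ran to Day 9 per period. Plasma was assayed by validated LC-MS/MS over 1.00–1000 nM (linear calibration, 1/x² weighting, QC in K3-EDTA plasma). Adjusted gMean ratios are reported with 90% CI.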

healthy male volunteers [3] = experiment: BA/FE component: safety and tolerability; assay type: in vivo, human; settings: Part 2 (BA/FE), 25 mg, six of 11 subjects
Procedure, shortened: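 Open-label, randomised three-way crossover in 12 healthy men (18–45 y, BMI 18.5–29.9 kg/m2). Each received single oral 25 mg doses: tablet fasted, tablet after a standardised high-fat, high-calorie meal, and 5-mg/mL solution fasted, in one of six sequences. Washout between periods was at least 14 days. Safety was monitored to Day 9 of each period, with spontaneous AEs recorded by onset, end time and intensity.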

healthy male volunteers [4] = experiment: Single-rising dose; assay type: in vivo, human
[5] = SRD component: plasma and urine pharmacokinetics; assay type: in vivo, human

C[C@@H](Oc1ccc(S(C)(=O)=O)cc1C(=O)N1C[C@@H]2C[C@]2(c2cc(C(F)(F)F)on2)C1)C(F)(F)F [BI 425809]
Biopharmaceutics Classification System class [1]: Class II
Permeability [1]: high
Tmax ([2]; 25-mg solution, fasted): 0.875 h
Tmax ([2]; 25-mg tablet, fasted): 4 h
Tmax ([2]; 25-mg tablet, fed): 1.77 h
Subjects with at least one AE assessed as related to treatment (healthy male volunteers [3]): 54.5%
Subjects with at least one AE assessed as related to treatment (healthy male volunteers [4]; Part 1 (SRD), 27 of 72 subjects (includes placebo subjects)): 37.5%
Changes from baseline of QTcF interval, QT interval or heart rate vs placebo (healthy male volunteers [4]; Part 1, any of the doses tested): no statistically relevant differences
Colour discrimination and visual acuity tests (healthy male volunteers [4]; SRD): no changes from baseline
Incidence of AEs (healthy male volunteers [4]; SRD, 0.5-mg group): 16.7%
Incidence of AEs (healthy male volunteers [4]; SRD, 150-mg group): 100%
Subjects with eye disorder AE (photopsia, blurred vision or chromatopsia) (healthy male volunteers [4]; SRD, 150-mg group, n = 6): all six subjects
Subjects with at least one AE (healthy male volunteers [4]; SRD, all BI 425809 doses 0.5–150 mg, 34/54 subjects): 63.0%
Bond–Lader VAS scores of other items (calmness, contentment, external and internal perception) (healthy male volunteers [4]; SRD, dose levels of 100 and 150 mg): increased
Bond and Lader VAS and Bowdle VAS scores for subjective feelings of sedation (healthy male volunteers [4]; SRD, doses of 10 mg and greater): increase
Subjects with abnormalities on the Amsler grid test (healthy male volunteers [4]; SRD, one each at 25 and 100 mg): two subjects
Maximally tolerated dose (healthy male volunteers [4]; SRD, single oral dose, escalation terminated owing to dose-limiting AEs): 150 mg
ECG findings (healthy male volunteers [4]; both parts): No clinically relevant abnormal findings
Neurological examination findings (healthy male volunteers [4]; both parts): No clinically relevant abnormal findings
Subjects with at least one AE assessed as related to treatment (healthy male volunteers [4]; both parts, 33/83 subjects (includes placebo subjects)): 39.8%
Changes in laboratory parameters, hormone levels, haematology or vital signs (healthy male volunteers [4]; either part of the study): no clinically relevant changes
Time to disappearance of headache (healthy male volunteers [4]; first day of dosing): ≤ 12 h
Tolerability (healthy male volunteers [4]; single dose, anticipated therapeutic dose range of 5–25 mg): generally well-tolerated
Fractional renal excretion ([5]; SRD, similar across all dose groups): 5%
Tmax ([5]; male, human, plasma, oral): ~0.75 h
half-life ([5]; male, human, plasma, oral): 32.5 to 47 h
